PubChem BioAssay
Inconclusive results are not listed.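 Rule for the calls, unless noted: active = growth inhibition above 25% in both replicates, a cutoff set 3 SD above the mean; inconclusive = above 25% in only one replicate; inactive = the rest.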

Columns and labels:
[1] = OD615 S. cerevisiae growth inhibition, permissive medium, pilot counter-assay, permissive growth control for S. cerevisiae lifespan shortening project (AID 705); conditions: OD615, 24 h, at 10 µM, hits give high values
In short: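 System: Engineered DeaD yeast | Buffer or medium: SC raffinose/galactose permissive medium | Incubation: Cells pre-grown 4 h, then 24 h compound exposure, 30 °C humidified | Measured by: Absorbance (optical density) at 615 nm | Read-out: Reduction in yeast growth (OD615)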

[2] = Restrictive medium S. cerevisiae growth inhibition, OD615, pilot screen of yeast lifespan reduction project, restrictive growth control (AID 706;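 active = growth inhibition above a set limit, 3 SD over mean compound inhibition, in both replicates, cut at about 43% in these data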;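 note: modified DeaD lifespan yeast strain shifted to restrictive glucose medium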); conditions: OD615, 48 h, at 10 µM, hits give high values
In short: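 Material: modified S. cerevisiae; Medium: glucose-based CSMM-D restrictive medium; Compound dosing: one concentration, 10 µM final, 0.25% DMSO; Incubation: 48 h compound exposure at 30 °C; Measured by: OD615.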

[3] = viability gain of MRP-1-high H69AR cells under doxorubicin, pilot screen, MRP-1 activator project, CellTiter-Glo, duplicate (AID 807;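 active = viability increase at or above a cutoff of the median across tested compounds plus 3 SD, cut at about 8.5% in these data, passing the limit was not always enough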;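 note: compound pretreatment 18-22 h then 72 h combined with doxorubicin; 0% = doxorubicin alone and 100% = vehicle without doxorubicin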); conditions: H69AR viability with doxorubicin, CellTiter-Glo luminescence; at 10 µM; hits give high values
[4] = growth suppression of beta-catenin knockout HCT116, pilot screen, human colon tumor cells (AID 823;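 active = cell viability at or below a set limit in both duplicate runs, the limit being the all-compound median minus 4 SD, cut at about 23% in these data, passing the limit was not always enough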;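 note: 0% = wells killed by 20 µM Hyamine and 100% = untreated DMSO cell wells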); conditions: CellTiter-Glo, 60 h, at 10 µM, hits give low values
[5] = growth suppression of PTEN-deleted HCT116, pilot screen, cell-based, HCT116 clonal line, CellTiter-Glo (AID 824;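 active = viability at or below 27.92% in each of two runs, the all-compound median minus 4 SD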;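 note: 0% = 20 µM Hyamine control and 100% = vehicle cell control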); conditions: 60 h, at 10 µM, hits give low values
[6] = inhibitors of the yeast RAM network, pilot screen, dse1pr::URA3 reporter, 5-FOA selection (AID 869;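 active = inhibition over a set limit, the all-compound mean plus 3 SD, in both replicate runs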;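 note: 0% = DMSO wells with no growth and 100% = 10 µM 1-NA-PP1 with full growth; RAM network block rescues cells from 5-FOA so hits raise OD615 growth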); conditions: S. cerevisiae dse1pr::URA3 5-FOA growth, OD615, 2 d; at 10 µM; hits give high values; strain carries analog-sensitive mutant Cbk1 kinase
[7] = RAM signaling pathway blockade in yeast – S. cerevisiae, Pdr1DBD-CYC8 efflux-inhibited sensitized strain, primary screen (AID 1298;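 active = RAM network inhibition above 8.4% in each of two replicates, 3 SD over the compound average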;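 note: 0% = DMSO untreated cells without growth and 100% = 10 µM 1-NA-PP1 full growth; higher means more yeast growth rescued from 5-FOA killing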); conditions: S. cerevisiae cbk1-as DSE1-URA3 strain, 5-FOA growth OD615, 2 d; at 50 µM; hits give high values

Cn1c(=NC(=O)c2ccco2)sc2cccc(F)c21
inactive: growth inhibition [1] -12.6% | growth inhibition [2] -1.11% | viability increase [3] -7.04% | viability [4] 80.9% | viability [5] 78.4% | inhibition [6] 2.1% | RAM network inhibition [7] 6.79%

CCOc1ccc(S(=O)(=O)Nc2ccccc2C(=O)NCC2CCCO2)cc1 (centres undefined)
inactive: growth inhibition [1] -13% | growth inhibition [2] -16.7% | viability increase [3] -0.84% | viability [4] 94.1% | viability [5] 95.5% | inhibition [6] 1.91% | RAM network inhibition [7] 5.77%

COc1ccc(CCNC(=O)CCS(=O)(=O)c2cccc3nsnc23)cc1OC
inactive: growth inhibition [1] -10.1% | growth inhibition [2] -13.1% | viability increase [3] -2.17% | viability [4] 96.4% | viability [5] 97.5% | inhibition [6] 0.45% | RAM network inhibition [7] 3.1%

CCOc1ccc(-c2nc(-c3ccccc3)no2)cc1OCC
inactive: growth inhibition [1] -16.6% | growth inhibition [2] -29.6% | viability increase [3] 2.12% | viability [4] 106% | viability [5] 91% | inhibition [6] 3.66% | RAM network inhibition [7] 5.86%

COC(=O)/C=C/S(=O)(=O)c1ccc(NC(C)=O)cc1
inactive: growth inhibition [1] -15.3% | growth inhibition [2] 0.685% | viability increase [3] -8.44% | viability [4] 88.3% | viability [5] 85.4% | inhibition [6] 0.565% | RAM network inhibition [7] 7.25%

Cc1noc(C)c1S(=O)(=O)NC1CCN(Cc2ccccc2)CC1
inactive: growth inhibition [1] -12.1% | growth inhibition [2] -2.23% | viability increase [3] -0.68% | viability [4] 95.8% | viability [5] 94.1% | inhibition [6] 3.14% | RAM network inhibition [7] 4.49%

Cn1c(=O)oc2cc(S(=O)(=O)N3CCCC(C(=O)NCc4cccs4)C3)ccc21 (centres undefined)
inactive: growth inhibition [1] 2.14% | growth inhibition [2] 2.64% | viability increase [3] -1.73% | viability [4] 100% | viability [5] 93.4% | inhibition [6] 2.51% | RAM network inhibition [7] 6.45%

O=C(c1ccccc1S(=O)(=O)NCc1ccccc1)N1CCCCC1
inactive: growth inhibition [1] -1.57% | growth inhibition [2] -5.03% | viability increase [3] -2.89% | viability [4] 98.6% | viability [5] 91% | inhibition [6] 1.01% | RAM network inhibition [7] 1.68%

CC1CCCN(c2ncnc3c2cnn3-c2ccccc2)C1 (centres undefined)
inactive: growth inhibition [1] -2.51% | growth inhibition [2] -4.29% | viability increase [3] -2.92% | viability [4] 77.5% | viability [5] 73.5% | inhibition [6] 0.15% | RAM network inhibition [7] 4.59%

COc1ccc(N2C(=O)CC(c3ccc(OC(C)C)cc3)C2=O)cc1 (centres undefined)
inactive: growth inhibition [1] -5.08% | growth inhibition [2] -8.6% | viability increase [3] 1.46% | viability [4] 97.9% | viability [5] 104% | inhibition [6] 1.39% | RAM network inhibition [7] 3.45%

Nc1cccc(-n2nncc2-c2ccc(Cl)cc2)c1
inactive: growth inhibition [1] -6.67% | growth inhibition [2] -5.47% | viability increase [3] -1.43% | viability [4] 99.3% | viability [5] 91.8% | inhibition [6] 1.98% | RAM network inhibition [7] 3.64%

CN(C)c1ccc(S(=O)(=O)c2ccc(Cl)cc2)cc1
inactive: growth inhibition [1] 2.13% | growth inhibition [2] 16.1% | viability increase [3] -1.11% | viability [4] 103% | viability [5] 100% | inhibition [6] 1.79% | RAM network inhibition [7] 5.79%

CCOC(=O)c1ccccc1NC(=O)C1COc2ccccc2O1 (centres undefined)
inactive: growth inhibition [1] -25.8% | growth inhibition [2] -30.7% | viability increase [3] 4.16% | viability [4] 83.2% | viability [5] 87.8% | inhibition [6] 1.09% | RAM network inhibition [7] 4.22%

CC(=N)C1=C(O)CC(C)(C)CC1=O
inactive: growth inhibition [1] -7.31% | growth inhibition [2] -1.06% | viability increase [3] 0.77% | viability [4] 94.9% | viability [5] 105% | inhibition [6] 1.49% | RAM network inhibition [7] 2.39%

CCCn1cc(SCC(=O)Nc2nnc(C)s2)c2ccccc21
inactive: growth inhibition [1] 3.3% | growth inhibition [2] 0.865% | viability increase [3] -2.55% | viability [4] 91% | viability [5] 96.2% | inhibition [6] 1.1% | RAM network inhibition [7] 3.75%

CCOC(=O)C1=C(N)OC2=C(C(=O)CCC2)C1c1cccs1 (centres undefined)
inactive: growth inhibition [1] -0.655% | growth inhibition [2] 5.78% | viability increase [3] 0.3% | viability [4] 108% | viability [5] 104% | inhibition [6] 0.345% | RAM network inhibition [7] 2.67%

Cc1nc2ccc(NC(=O)c3ccc(Cl)s3)cc2s1
inactive: growth inhibition [1] -7.99% | growth inhibition [2] -7.74% | viability increase [3] -3.83% | viability [4] 106% | viability [5] 97.1% | inhibition [6] 1.84% | RAM network inhibition [7] 4.46%

Cc1ccc(C(=O)N2CCN(c3ccccc3)CC2)cc1C
inactive: growth inhibition [1] 3.37% | growth inhibition [2] 8.08% | viability increase [3] 0.84% | viability [4] 101% | viability [5] 97.7% | inhibition [6] 0.13% | RAM network inhibition [7] 2.03%

COc1ccccc1NC(=O)CSc1ncn[nH]1
inactive: growth inhibition [1] -3.71% | growth inhibition [2] -11% | viability increase [3] 1.06% | viability [4] 98.2% | viability [5] 101% | inhibition [6] -0.045% | RAM network inhibition [7] 2.9%

CCCCN1C(=O)c2ccc(C(=O)Nc3c(N)n(CCCC)c(=O)n(C)c3=O)cc2C1=O
inactive: growth inhibition [1] -9.82% | growth inhibition [2] -6.89% | viability increase [3] -0.93% | viability [4] 103% | viability [5] 88.2% | inhibition [6] 0.865% | RAM network inhibition [7] 7.06%

O=C(NCc1ccco1)c1cc(S(=O)(=O)N2CCOCC2)ccc1Cl
inactive: growth inhibition [1] -8.68% | growth inhibition [2] -8.34% | viability increase [3] -3.24% | viability [4] 86.2% | viability [5] 95.2% | inhibition [6] 3.05% | RAM network inhibition [7] 1.96%

Cc1ccc(F)c(NC=C2C(=O)OC(C)(C)OC2=O)c1
inactive: growth inhibition [1] -10.2% | growth inhibition [2] -7.67% | viability increase [3] 0.97% | viability [4] 87.9% | viability [5] 92.8% | inhibition [6] 2.53% | RAM network inhibition [7] 2.44%
